Screens: PubChem, several laboratories
Most compounds without a hit are left out; they make up all but 1.2% or so of the library.
ARFGAP1 inhibitor – inhibitors of rat ARFGAP1 GAP activity, primary screen, biochemical, fluorescence polarization, GDP tracer; hit rate 0.26% among 360,000; Arfgap1-stimulated ARF1 GTP hydrolysis, GDP FP detection; AID 651572, 2012; inhibition, % at 16.5 µM; ADP-ribosylation factor GTPase-activating protein 1 (Rattus norvegicus), Q62848;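 active means inhibition above a per-plate limit, mean inhibition of low control wells plus 3 SD, cut at about 25% in these data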;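 further: 0% = DMSO wells with enzyme and 100% = wells lacking Arfgap1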
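Assay system: Rat Arfgap1 GAP domain (His6, aa 1-136), purified enzyme | Buffer or medium: HEPES 25 mM pH 7.5, NaCl 150 mM, MgCl2, DTT | Schedule: GTP hydrolysis reaction 2 h at 25 °C | Signal: FP of antibody-bound GDP Alexa 633 tracer, ex 620/em 688 nm | Measure: Percent inhibition of Arfgap1-stimulated GTP hydrolysis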
ASAP1 inh – inhibitors of human ASAP1 ArfGAP activity, primary screen, biochemical, fluorescence polarization; Arf-GAP with SH3 domain, ANK repeat and PH domain-containing protein 1 (Homo sapiens), …; ASAP1-stimulated ARF1 GTP hydrolysis, GDP FP detection; inhibition, % at 16.5 µM; hit rate 0.19% among 360,000; AID 624377, 2012; in the data active means inhibition above about 25%;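 further: 0% = vehicle with enzyme and substrate and 100% = no enzyme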
procasp7 counter – procaspase-7 activators, primary screen, counter-screen for procaspase-3 activator project, biochemical, absorbance, HTS, human. recombinant procaspase-7, Ac-DEVD-pNA absorbance 405 nm; D23A/D198A/D206A triple mutant, cannot self-cleave; scale: DMSO 0, 5 µM enzyme 100. hit rate 0.093% among 330,000. activation, % at 8.5 µM. AID 463210, 2010. Caspase-7 (Homo sapiens), P55210;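 active means percent activation above the screen-wide mean plus 3 SD, cut at about 25% in these data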
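Test system: Procaspase-7 triple mutant (PC-7 D3A). Also added: Ac-DEVD-pNA substrate, 400 µM as added. Schedule: 1 h enzyme–compound preincubation and 2 h substrate reaction, both 25 °C. Signal: p-Nitroaniline absorbance at 405 nm, read at 0 and 120 min. Control set: low DMSO alone, high DMSO plus 5 µM PC-7.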
LANA-H2B inh – blockers of LANA interaction with H2A/H2B – biochemical, FP readout, HTS, primary screen; Protein LANA1 (Human herpesvirus 8 type P (isolate GK18)), Q9QR71; cell-free LANA-H2A/H2B peptide, fluorescence polarization; inhibition, % (test concentration not listed); hit rate 0.6% among 320,000; AID 2629, 2010; in the data active means inhibition mostly above about 10%, no sharp cut-off; inactive means mostly below about 6.7%
CR mimetic SO – reduction of superoxide in aged yeast, primary screen, HTS | AID 2690, 2010 | superoxide response (% of plate mean), % at 10 µM | S. cerevisiae aged cells, superoxide DHE fluorescence; active compounds read low | hit rate 0.18% among 330,000;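 active means superoxide response under a set limit, about three screen SD below normal, cut at about 65% in these data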;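 further: yeast aged for seven days with compound at 30 °C before DHE staining; 100% = average MFI of all compound-treated wells on the plate with controls excluded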
proCasp3 act – activators of human procaspase-3 D3A mutant, primary screen, biochemical, absorbance, PC-3 D3A mutant, single concentration; Caspase-3 (Homo sapiens), P42574; recombinant procaspase-3 D3A, Ac-DEVD-pNA absorbance 405 nm; activation, % at 8.5 µM; hit rate 0.11% among 330,000;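 active means activation above the mean of all tested compounds plus 3 SD, cut at about 21% in these data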;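 further: 0% = DMSO alone and 100% = DMSO wells spiked with extra 5 µM PC-3 D3A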
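Assay system: Autoprocessing-dead procaspase-3 D3A mutant enzyme; also added: Ac-DEVD-pNA; doses: one concentration, 8.5 µM nominal, 0.8% DMSO; times: 1 h compound preincubation, 2 h substrate hydrolysis at 25 °C; technique: 405 nm absorbance of p-nitroaniline, reads at 0 and 120 min; measure: % activation between DMSO and enzyme-spiked controls; repeats: single replicate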
Superoxide pick – superoxide lowering in aged yeast cells, confirmation, cherry picked compounds. shares compounds with CR mimetic SO. S. cerevisiae aging, superoxide DHE fluorescence; active compounds read low. superoxide response (% of plate), % at 10 µM. hit rate 1% among 850. AID 434994, 2010;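 active means superoxide signal below 65% of the plate average of sample wells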;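 further: cells aged with compound for 7 days at 30 degrees C before staining; 100% equals mean DHE fluorescence of all compound wells on the plate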
DHE fluor count – DHE quenching or ROS scavenging interference in aged yeast, artefact control for yeast caloric restriction mimetic project, S. cerevisiae BY4741, flow cytometry | shares compounds with CR mimetic SO | DHE fluorescence; active compounds read low | fluorescence response, % at 10 µM | 850 tested, under 10 active | AID 435000, 2010;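 active means fluorescence response below 15%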;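 further: percent of the mean fluorescence averaged over all compound wells on the plate; lower means stronger quenching of DHE signal or ROS scavenging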
proCasp7 act trip – procaspase-7 activators, counter-screen for procaspase-3 activator project, biochemical, absorbance, triplicate, human. 210 tested, under 10 active. shares compounds with proCasp3 act. activation, % at 8.5 µM. recombinant procaspase-7, Ac-DEVD-pNA absorbance; asp23/198/206-to-Ala mutant, cannot self-cleave;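 active means mean activation above a set limit taken from an earlier procaspase-7 screen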;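 further: 0% = DMSO wells and 100% = DMSO plus 5 µM procaspase-7 enzyme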
procasp3 conf – activators of human procaspase-3 D3A mutant, confirmation, biochemical, absorbance, PC-3 D3A mutant, triplicate. recombinant PC-3 D3A, Ac-DEVD-pNA absorbance 405 nm; 100% is higher-enzyme control. hit rate 10% among 210. shares compounds with proCasp3 act. activation, % at 8.5 µM;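 active means mean activation above a set limit carried over from the earlier primary screen, cut at about 22% in these data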
ASAP1 inh confirm – ASAP1 GAP activity inhibitors, confirmation, biochemical, fluorescence polarization, human, triplicate | shares compounds with ASAP1 inh | ASAP1-stimulated Arf1 GTPase, GDP fluorescence polarization | inhibition, % at 16.5 µM | hit rate 37% among 620;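 active means mean inhibition over triplicates exceeds the hit threshold derived for the earlier primary screening run, cut at about 25% in these data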
ARFGAP1 inh conf – ARFGAP1 inhibitor hit confirmation, biochemical, fluorescence polarization, triplicate | hit rate 30% among 890 | ARFGAP1-stimulated ARF1 GTP hydrolysis, GDP tracer FP | inhibition, % at 16.5 µM | shares compounds with ARFGAP1 inhibitor;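 active means average inhibition over triplicates above the hit cutoff set in the earlier primary screen, cut at about 25% in these data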;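 further: 0% = Arfgap1 plus ARF1-GTP with DMSO and 100% = wells lacking Arfgap1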
* marks the source's active call; other numbers are inactive results; / = not tested or not shown; ! = not confirmed by another sample.

SMILES	ARFGAP1 inhibitor	ASAP1 inh	procasp7 counter	LANA-H2B inh	CR mimetic SO	proCasp3 act	proCasp7 act trip	procasp3 conf	others
CC(C)c1ccc(NC(=O)CN2CCN(c3ccccn3)CC2)cc1	8	11	0	-5	85	2	/	/	Superoxide pick=89;DHE fluor count=93
COc1ccc(OC)c(/C=N\NC(=O)c2cc3c(ccc4ccccc43)o2)c1	11	9	-3	3	94	-6	/	/
CCS(=O)(=O)Nc1ccc(-c2nc3cccnc3s2)cc1	-3	2	12	4	114	12	/	/
Cc1cc(C)cc(C(=O)Nc2c3c(nn2C(C)(C)C)CS(=O)(=O)C3)c1	1	-1	2	-2	103	22*	0	5
CCCCCc1ccc(OCCCC[n+]2ccc(C)cc2)c(CCCCC)c1	-2	-7	0	8	117	2	/	/	Superoxide pick=85;DHE fluor count=96
Cc1c(C)n2c(SCC(=O)N3CCCCCC3)nnc2[nH]c1=O	5	-7	9	6	89	23*	1	3
Cc1cc(OC(=O)c2ccc(Cl)cc2Cl)c([N+](=O)[O-])c(=O)[nH]1	12	3	1	1	94	89*	-8	0
COc1ccc(C(=O)C2CCCN(Cc3cn[nH]c3-c3ccccc3)C2)cc1OC (stereo not drawn)	-4	1	1	5	100	2	/	/
CS(=O)(=O)Nc1ccccc1C(=O)N1CCN(c2ccccc2)CC1	6	-15	-1	-4	84	5	/	/	Superoxide pick=111;DHE fluor count=110
CCCc1cc(=O)oc2cc(OC(=O)CN3C(=O)NC4(CCCC4)C3=O)ccc12	-7	5	15	-1	114	26*	-22	-13
CCCCCOc1ccc(NC2=CC(=O)CCC2)cc1	0	5	21	0	85	24*	0	4
CC1CCCCN1S(=O)(=O)c1ccc(C(=O)Nc2nnc(C3=COCCO3)o2)cc1 (stereo not drawn)	-5	-1	2	1	126	0	/	/	Superoxide pick=94;DHE fluor count=101
COc1nnc(OC)c2ccccc12	-5	-2	-1	8	99	4	/	/
Clc1ccc2nc3c4ccccc4cnn3c2c1	-8	-3	2	5	104	3	/	/
CC(=O)Nc1ccc(NC(=O)CSc2ccc(-c3ccc(-n4ccnc4)cc3)nn2)cc1	25*	66*	-6	-5	111	14	/	/	Superoxide pick=89;DHE fluor count=112;ASAP1 inh confirm=71*;ARFGAP1 inh conf=72*
COc1ccc(C2=C/C(=C\c3cccc(OC(C)=O)c3)C(=O)O2)cc1	-1	1	-13	-3	90	35*	-34	-13
COc1ccccc1NC(=O)C(=O)c1cn(CC(=O)N2CCOCC2)c2ccccc12	-3	5	2	2	76	22*	3	3
O=c1[nH]c(N/N=C\c2ccc(F)cc2)nc2ccccc12	18	-2	22	6	92	30*	1	-1
CCCNC(=O)c1ccc2c(=O)c(O)c(-c3ccc(OC)cc3)[nH]c2c1	/	/	-2	2	103	119*	-2	1
Cc1cc(C)nc(Nc2n[nH]c(-c3ccccc3C)n2)n1	-1	-3	4	-3	80	18	/	/
C=C(C)CSc1nnc2n(N)c(=O)c3ccccc3n12	-3	-1	5	-4	103	22*	0	4
CN(C)CCNC(=O)c1cccc(-c2cnc3c(NC=O)cc(-c4cccc(F)c4)cn23)c1	4	10	/	/	/	/	/	/
COc1ccc(-c2sc3ccccc3c2-c2ccc(O)cc2)cc1	14	15	4	-1	103	0	/	/
COC(=O)C1=C(NC(=O)c2cccc(OC)c2)CCS1	/	/	25	-3	92	29*	2	8
CCN(CC)c1ccc(/C=N/NC(=S)NCc2ccco2)cc1	8	-2	14	0	105	27*	2	31*
CCCCn1c(NC(C)CC)nc2c1c(=O)[nH]c(=O)n2C (stereo not drawn)	-17	-5	10	2	106	6	/	/
O=C1c2c(O)ccc(O)c2C(=O)c2c(NCCNCCO)ccc(NCCNCCO)c21	25*!	21	-3	77*	33*	-3	/	/	Superoxide pick=46*;DHE fluor count=14*;ARFGAP1 inh conf=56*
Cc1ccc(C(=O)O)cc1S(=O)(=O)N1CCCC1	0	-15	2	-1	108	9	/	/	Superoxide pick=104;DHE fluor count=107
